Legend:
Pseudomonas aeruginosa [1] = assay: Antibacterial activity against Pseudomonas aeruginosa isolate PR-564 leucine at 533 residue assessed as inhibition of bacterial growth by microdilution method; assay type: functional
Summary of the method: (§1)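 Broth microdilution in Chelex-treated, iron-depleted cation-adjusted Mueller-Hinton broth, following the protocol used for siderophore-containing antibiotics; inoculum lowered to 6 × 10^4 cfu/mL; MIC read as growth inhibition, in μg/mL.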

[2] = Plasma concentration in SC dosed CD-1 mouse treated four times at 6 hrs interval measured after 4 hrs; assay type: ADME, organism-based
Summary of the method: (§2)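 CD-1 mice dosed SC at 50 mg/kg. Plasma sampled at 0.167 to 24 h, three individual mice per time point, reported as mean and SD in ng/mL.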

[3] = Plasma concentration in SC dosed CD-1 mouse treated four times at 6 hrs interval measured after 8 hrs; assay type: ADME, organism-based; summary of the method: as §2
Acinetobacter baumannii [4] = assay: Antibacterial activity against carbapenem resistant Acinetobacter baumannii isolate PR-387 assessed as bacterial growth inhibition by microdilution method; assay type: functional; summary of the method: as §1
Acinetobacter baumannii [5] = assay: Antibacterial activity against carbapenem resistant Acinetobacter baumannii isolate PR-319 assessed as bacterial growth inhibition by microdilution method; assay type: functional; summary of the method: as §1
Acinetobacter baumannii [6] = assay: Antibacterial activity against carbapenem resistant Acinetobacter baumannii isolate PR-459 assessed as inhibition of bacterial growth at 1:1 compound to sulbactam concentration by microdilution method; assay type: functional
Summary of the method: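 Iron-depleted (Chelex-treated) cation-adjusted Mueller-Hinton broth microdilution; inoculum 6 × 10^4 cfu/mL. Test agent and sulbactam mixed 1:1 by mass and serially 2-fold diluted together. MIC in μg/mL.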

Acinetobacter baumannii [7] = assay: Antibacterial activity against carbapenem resistant Acinetobacter baumannii isolate PR-342 assessed as bacterial growth inhibition by microdilution method; assay type: functional; summary of the method: as §1
Pseudomonas aeruginosa [8] = assay: Antibacterial activity against wild type Pseudomonas aeruginosa isolate PR-680 leucine at 533 residue assessed as inhibition of bacterial growth by microdilution method; assay type: functional
Summary of the method: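 Broth microdilution MIC in iron-depleted (Chelex resin-treated) cation-adjusted Mueller-Hinton broth, following the protocol used for siderophore-containing antibiotics. Inoculum was lowered to 6 × 10^4 cfu/mL.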

[9] = Substrate activity at IMP-1 (unknown origin) assessed as Kcat by measuring hydrolysis by spectrophotometry; assay type: ADME
Summary of the method: (§3)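 Substrate hydrolysis (600 μM start) followed at 336 nm (Δε336 = −4362 M−1 cm−1, 0.2 cm cuvette) to completion; velocities over 10 s intervals along progress curve; Km, Vmax from double reciprocal plot, kcat = Vmax/[E].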

[10] = Substrate activity at NDM1 (unknown origin) assessed as Kcat by measuring hydrolysis by spectrophotometry; assay type: ADME; summary of the method: as §3
[11] = Antibacterial activity against carbapenem susceptible Acinetobacter nosocomialis isolate PR-365 assessed as inhibition of bacterial growth in presence of 20 ug/ml sulbactam by microdilution method; assay type: functional; conditions: dose 20 µg/ml
Summary of the method: (§4)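 MIC by broth microdilution using iron-depleted (Chelex-treated) cation-adjusted Mueller-Hinton broth and 6 × 10^4 cfu/mL inoculum. Compound serially diluted with sulbactam held constant at 20 μg/mL.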

PDE3A = PDE3A (Homo sapiens, UniProt Q14432); assay: Inhibition of PDE3A (unknown origin) at 30 uM
[12] = Plasma concentration in SC dosed CD-1 mouse treated four times at 6 hrs interval measured after 0.5 hrs; assay type: ADME, organism-based; summary of the method: as §2
Acinetobacter baumannii [13] = assay: Antibacterial activity against carbapenem susceptible Acinetobacter baumannii isolate PR-434 assessed as inhibition of bacterial growth in presence of 20 ug/ml sulbactam by microdilution method; assay type: functional; conditions: dose 20 µg/ml; summary of the method: as §4
Acinetobacter baumannii [14] = assay: Antibacterial activity against carbapenem susceptible Acinetobacter baumannii isolate PR-478 assessed as inhibition of bacterial growth at 1:1 compound to sulbactam concentration by microdilution method; assay type: functional
Summary of the method: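 Broth microdilution MIC in Chelex-treated, iron-depleted cation-adjusted Mueller-Hinton broth, inoculum 6 × 10^4 cfu/mL. Compound and sulbactam combined 1:1 by mass in a 2-fold dilution series.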

Sequence of PDE3A (Q14432 whole entry): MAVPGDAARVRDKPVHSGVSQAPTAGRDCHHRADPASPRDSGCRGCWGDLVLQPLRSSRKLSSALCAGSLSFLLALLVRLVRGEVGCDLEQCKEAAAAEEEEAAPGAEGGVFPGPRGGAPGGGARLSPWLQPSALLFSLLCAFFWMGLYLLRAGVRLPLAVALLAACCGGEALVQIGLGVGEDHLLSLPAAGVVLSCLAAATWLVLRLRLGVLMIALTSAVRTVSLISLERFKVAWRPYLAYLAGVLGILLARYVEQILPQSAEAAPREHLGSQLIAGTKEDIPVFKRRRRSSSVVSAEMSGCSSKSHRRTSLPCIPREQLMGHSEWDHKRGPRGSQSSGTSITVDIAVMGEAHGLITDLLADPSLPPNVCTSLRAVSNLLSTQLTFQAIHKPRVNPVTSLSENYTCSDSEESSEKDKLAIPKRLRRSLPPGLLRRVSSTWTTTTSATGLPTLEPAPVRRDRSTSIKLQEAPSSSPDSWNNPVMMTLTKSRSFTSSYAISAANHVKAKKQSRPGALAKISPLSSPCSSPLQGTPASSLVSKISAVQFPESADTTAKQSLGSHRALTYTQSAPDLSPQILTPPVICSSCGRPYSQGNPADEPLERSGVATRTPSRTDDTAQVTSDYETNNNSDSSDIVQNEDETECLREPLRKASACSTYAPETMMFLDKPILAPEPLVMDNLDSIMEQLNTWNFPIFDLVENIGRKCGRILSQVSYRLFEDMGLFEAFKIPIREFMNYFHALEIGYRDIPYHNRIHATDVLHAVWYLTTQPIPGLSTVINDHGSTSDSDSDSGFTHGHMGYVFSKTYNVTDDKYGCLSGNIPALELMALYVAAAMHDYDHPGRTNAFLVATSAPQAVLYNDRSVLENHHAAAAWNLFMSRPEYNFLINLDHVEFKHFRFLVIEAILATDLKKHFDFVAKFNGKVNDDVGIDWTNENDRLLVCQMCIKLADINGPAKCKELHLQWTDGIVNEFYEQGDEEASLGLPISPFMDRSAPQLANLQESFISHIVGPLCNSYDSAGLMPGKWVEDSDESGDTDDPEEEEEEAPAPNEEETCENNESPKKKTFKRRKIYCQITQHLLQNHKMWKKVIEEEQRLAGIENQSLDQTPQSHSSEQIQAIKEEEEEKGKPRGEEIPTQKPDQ

For CC(C)(O/N=C(\C(=O)N[C@H]1CN2CC(C(=O)NCCN3C(=O)c4cc(O)c(O)cc4C3=O)=C(C(=O)O)N2C1=O)c1nc(N)sc1Cl)C(=O)O, the MIC (Pseudomonas aeruginosa [1]) was > 16 µg/mL, the concentration at 4 h [2] was 1340 ng/mL and the concentration at 8 h [3] was 1200 ng/mL. The MIC (Acinetobacter baumannii [4]) was > 16 µg/mL, the MIC (Acinetobacter baumannii [5]) was > 16 µg/mL and the MIC (Acinetobacter baumannii [6]) was 8 µg/mL. For the same compound, the MIC (Acinetobacter baumannii [7]) was 16 µg/mL, the MIC (Pseudomonas aeruginosa [8]) was > 16 µg/mL and the Kcat [9] was 5 s⁻¹. For the same compound, the Kcat [10] was 35 s⁻¹, the MIC [11] was ≤ 0.25 µg/mL and the inhibition at 30 µM (PDE3A) was > 50%. The concentration at 0.5 h [12] was 16200 ng/mL, the MIC (Acinetobacter baumannii [13]) was ≤ 0.25 µg/mL and the MIC (Acinetobacter baumannii [14]) was 1 µg/mL.

Reference: ChEMBL document CHEMBL4842318, “A γ-lactam siderophore antibiotic effective against multidrug-resistant Pseudomonas aeruginosa, Klebsiella pneumoniae, and Acinetobacter spp” (Eur J Med Chem, 2021)
